Results from different studies.
Protocols differ between the studies behind these lines.
EGFR G719C: Epidermal growth factor receptor (EGFR, Homo sapiens, UniProt P00533, G719C)
EGFR L861Q: Epidermal growth factor receptor (EGFR, Homo sapiens, UniProt P00533, L861Q)
EGFR: Epidermal growth factor receptor (EGFR, Homo sapiens, UniProt P00533)
EGFR L858R/T790M: Epidermal growth factor receptor (EGFR, Homo sapiens, UniProt P00533, L858R/T790M)
EGFR del747-750/T751S: Epidermal growth factor receptor (EGFR, Homo sapiens, UniProt P00533, del747-750/T751S)
EGFR G719S: Epidermal growth factor receptor (EGFR, Homo sapiens, UniProt P00533, G719S)
EGFR T790M: Epidermal growth factor receptor (EGFR, Homo sapiens, UniProt P00533, T790M)

SMILES | target | effect on | technique | concentration | remaining binding [%]
N[C@H]1CCN(c2nccc(-c3cnn4ncccc34)n2)C1 | EGFR G719C | binding |  | 1 µM | 88
CNC(=O)[C@@H]1CC[C@@H](n2c(-c3ccc4cnccc4c3)nc3ccc(C(=O)NCc4cccc(C(N)=O)c4)cc32)C1 | Epidermal growth factor receptor (EGFR, Homo sapiens, UniProt P00533, A750P/del747-749) | binding | competition with immobilised ligand | 1 µM | 100
C[C@H]1CCN(c2nccc(-c3cnn4ncccc34)n2)C1 | EGFR L861Q | binding |  | 1 µM | 81
FC(F)(F)Oc1cccc(-c2cnc3ccc(-c4ccncc4)nn23)c1 | EGFR | cell-free assay | competition with immobilised ligand | 5 µM | 79
CN1CCN(c2ccc(Nc3nccc(-c4ccccc4)n3)cc2C(F)(F)F)CC1 | EGFR L858R/T790M | binding |  | 10 µM | 93
O=C(NCc1ncc(C(F)(F)F)cc1Cl)c1ccc2c(c1)C1(CCS(=O)(=O)CC1)[C@@H](C1CC1)N2S(=O)(=O)c1ccc(F)cc1 | EGFR del747-750/T751S | cell-free assay | competition with immobilised ligand | 1 µM | 79
O=C(c1ccc(Nc2ncc(Cl)c(-c3ccc(Cl)s3)n2)cc1)N1CCC(N2CCCC2)CC1 | EGFR | binding | competition with immobilised ligand | 1 µM | 86
CNCc1ccccc1-c1csc([C@H](C)Nc2nc(C)nc3cc(OC)c(OC)cc23)c1 | EGFR L858R/T790M | cell-free assay | competition with immobilised ligand | 1 µM | 87
COc1cnc(Nc2cccc(S(N)(=O)=O)c2)nc1N1CCN(c2ccccc2)CC1 | EGFR L861Q | binding | competition with immobilised ligand | 1 µM | 100
COc1ccc2c(c1)O[C@H](c1ccc(OC)c(OC)c1)C[C@@H]2NC(=O)C1(c2ccc3c(c2)OC(F)(F)O3)CC1 | EGFR G719S | cell-free assay | competition with immobilised ligand | 1 µM | 99
Cc1cnn2ncc(-c3ccnc(N(C)C)n3)c2c1 | EGFR | binding |  | 1 µM | 75
CN(C)c1ncnc(-c2ccc3nc(Nc4cc(CN5CCN(C(=O)CC(F)(F)F)CC5)ccn4)[nH]c3c2)c1Cl | EGFR del747-750/T751S | cell-free assay | competition with immobilised ligand | 1 µM | 88
c1cnn2ncc(-c3ccnc(N4CCC45COC5)n3)c2c1 | EGFR G719C | binding |  | 1 µM | 100
COc1cc(-c2cn(C3CCc4ccccc4N(CC(F)(F)F)C3=O)nn2)ccc1-n1ccc(C)n1 (centres unmarked) | EGFR T790M | cell-free assay | competition with immobilised ligand | 1 µM | 59
CCN(CC)Cc1cc(Nc2ccnc3cc(Cl)ccc23)ccc1O | EGFR | cell-free assay | competition with immobilised ligand | 0.1 µM | 100
C[C@@H]1CN(c2cc(-c3n[nH]c4ccc(OC5(C)CC5)cc34)ncn2)C[C@H](C)O1 | EGFR G719S | cell-free assay | competition with immobilised ligand | 0.1 µM | 59
O=C(NCCCN1CCOCC1)c1ccc(Nc2ncc(Cl)c(-c3ccc(Cl)s3)n2)cc1 | EGFR del747-750/T751S | binding | competition with immobilised ligand | 1 µM | 100
F[C@@H]1CCN(c2nccc(-c3cnn4ncccc34)n2)C1 | EGFR L858R/T790M | binding |  | 1 µM | 100
Cc1cnc(Nc2ccc(C(=O)N3CCC(N4CCCC4)CC3)cc2)nc1-c1cc2ccccc2s1 | EGFR T790M | binding | competition with immobilised ligand | 1 µM | 56
CC1CCCN1c1nccc(-c2cnn3ncccc23)n1 (centres unmarked) | EGFR G719C | binding |  | 1 µM | 100
O=C(NCCCC1CCCCC1)c1ccc(CNC(=O)c2cnn(-c3ccccc3)c2C(F)(F)F)cc1 | EGFR L858R/T790M | cell-free assay | competition with immobilised ligand | 0.1 µM | 95
COc1ncc2cc3ccccc3nc2c1C#N | EGFR G719C | cell-free assay | competition with immobilised ligand | 5 µM | 2.1
O=C(NCC1CCOCC1)c1n[nH]cc1NC(=O)c1c(F)cccc1F | Epidermal growth factor receptor (EGFR, Homo sapiens, UniProt P00533, L858R) | binding | competition with immobilised ligand | 1 µM | 89
